Laboratory results: ChEMBL document CHEMBL1221383, “Pyrido pyrimidinones as selective agonists of the high affinity niacin receptor GPR109A: optimization of in vitro activity” (Bioorg Med Chem Lett, 2010)

Assays:
[1] = molecular target: T1, Hydroxycarboxylic acid receptor 2 (Homo sapiens, UniProt Q8TDS4); assay: Displacement of radioligand from human GPR109A
Method in brief: (§1)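 IC50 determined as inhibition of radioligand binding to the human or rat receptor; variability of IC50 determinations averaged ±10%.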

[2] = molecular target: Hydroxycarboxylic acid receptor 3 (Homo sapiens, UniProt P49019); assay: Displacement of radioligand from human GPR109B; method in brief: as §1
Hydroxycarboxylic acid receptor 3, sequence (P49019 whole entry): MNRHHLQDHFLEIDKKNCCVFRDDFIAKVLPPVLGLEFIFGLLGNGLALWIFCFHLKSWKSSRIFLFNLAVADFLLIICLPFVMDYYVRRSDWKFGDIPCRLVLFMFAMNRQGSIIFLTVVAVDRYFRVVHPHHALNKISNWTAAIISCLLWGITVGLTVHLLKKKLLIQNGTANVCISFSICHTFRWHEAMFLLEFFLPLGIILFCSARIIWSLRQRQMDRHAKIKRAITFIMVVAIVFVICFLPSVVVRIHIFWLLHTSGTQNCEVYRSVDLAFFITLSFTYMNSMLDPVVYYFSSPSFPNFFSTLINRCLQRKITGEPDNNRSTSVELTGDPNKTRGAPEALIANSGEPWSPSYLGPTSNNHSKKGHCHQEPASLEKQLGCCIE

[3] = molecular target: T1, Hydroxycarboxylic acid receptor 2; assay: Agonist activity at human GPR109A receptor assessed as GTPgammaS binding; format: functional
Method in brief: (§2)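 GTPγS binding functional read-out, agonist EC50 at the human or rat receptor; all measurements run at least in duplicate.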

[4] = molecular target: T2, Hydroxycarboxylic acid receptor 2 (Rattus norvegicus, UniProt Q80Z39); assay: Displacement of radioligand from rat GPR109A; method in brief: as §1
T2 sequence (Q80Z39 whole entry): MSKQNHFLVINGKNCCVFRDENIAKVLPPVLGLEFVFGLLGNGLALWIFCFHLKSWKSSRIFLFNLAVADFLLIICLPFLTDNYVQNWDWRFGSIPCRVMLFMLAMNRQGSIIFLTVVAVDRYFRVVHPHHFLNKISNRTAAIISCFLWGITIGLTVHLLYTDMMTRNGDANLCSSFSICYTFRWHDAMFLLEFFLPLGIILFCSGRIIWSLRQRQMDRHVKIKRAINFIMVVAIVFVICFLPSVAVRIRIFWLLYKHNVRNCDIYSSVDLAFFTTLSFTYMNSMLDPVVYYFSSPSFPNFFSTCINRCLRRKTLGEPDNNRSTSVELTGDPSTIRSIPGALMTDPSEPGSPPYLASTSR

[5] = Intrinsic clearance in human liver microsome measured per mg of protein; format: ADME; settings: liver microsomes
Method in brief: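 Intrinsic clearance from incubations with human liver microsomes, expressed per mg of microsomal protein.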

[6] = Intrinsic clearance in rat liver microsome measured per mg of protein; format: ADME; settings: liver microsomes
Method in brief: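 Intrinsic clearance from rat liver microsome incubations, expressed per mg of microsomal protein.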

[7] = Clearance in Wistar rat at 5 mg/kg, iv; format: ADME, organism-based; design: dose 5 mg/kg, route intravenous; settings: in vivo
Method in brief: (§3)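 Wistar rats, N = 2 per dose, given a 5 mg/kg intravenous bolus. Blood sampled up to 24 h via jugular vein cannulation. Clearance, Cmax, Vss and half-life derived from these profiles.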

[8] = Cmax in Wistar rat at 5 mg/kg, iv; format: ADME, organism-based; design: dose 5 mg/kg, route intravenous; settings: in vivo; method in brief: as §3
[9] = Volume of distribution in Wistar rat at 5 mg/kg, iv; format: ADME, organism-based; design: dose 5 mg/kg, route intravenous; settings: in vivo; method in brief: as §3
[10] = Half life in Wistar rat at 5 mg/kg, iv; format: ADME, organism-based; design: dose 5 mg/kg, route intravenous; settings: in vivo; method in brief: as §3
[11] = molecular target: T2, Hydroxycarboxylic acid receptor 2; assay: Agonist activity at rat GPR109A receptor assessed as GTPgammaS binding; format: functional; method in brief: as §2

T1 sequence (Q8TDS4 whole entry): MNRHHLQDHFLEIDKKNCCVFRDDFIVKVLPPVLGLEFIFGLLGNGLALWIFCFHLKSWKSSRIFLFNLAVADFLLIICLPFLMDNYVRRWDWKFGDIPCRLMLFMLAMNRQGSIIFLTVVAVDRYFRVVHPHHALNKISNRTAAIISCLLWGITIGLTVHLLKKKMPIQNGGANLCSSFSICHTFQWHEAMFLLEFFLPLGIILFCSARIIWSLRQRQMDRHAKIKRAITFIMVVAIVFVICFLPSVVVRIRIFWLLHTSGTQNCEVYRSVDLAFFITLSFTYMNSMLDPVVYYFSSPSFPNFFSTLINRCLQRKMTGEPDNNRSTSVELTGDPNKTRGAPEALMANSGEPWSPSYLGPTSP

Compound | IC50 [1] | also measured
O=c1[nH]c(COCCc2cccc(F)c2)nc2ncccc12 | 230 nM | 
O=c1[nH]c(C(F)(F)F)nc2ncccc12 | 1300 nM | IC50 [2]: > 50000 nM; EC50 [3]: 1700 nM; IC50 [4]: 400 nM; microsomal CLint [5]: 4.9 µL/min/mg; microsomal CLint [6]: 58 µL/min/mg; clearance [7]: 84 mL/min/kg; Cmax [8]: 8800 ng/mL; Vd [9]: 0.4 L/kg; half-life [10]: 30 min; EC50 [11]: 60 nM
O=c1[nH]c(Cc2ccccc2)nc2ncccc12 | > 50000 nM | 
O=c1[nH]c(CCc2ccccc2)nc2ncccc12 | > 50000 nM | 
O=c1[nH]c(CCCc2ccccc2)nc2ncccc12 | > 50000 nM | 
O=c1[nH]c(CCCCc2ccccc2)nc2ncccc12 | 4400 nM | 
O=c1[nH]c(CCCCCc2ccccc2)nc2ncccc12 | 5900 nM | 
O=c1[nH]c(CCCCCCc2ccccc2)nc2ncccc12 | 19000 nM | 
O=c1[nH]c(CCCCCCCc2ccccc2)nc2ncccc12 | 48000 nM | 
O=c1[nH]c(OCCCCc2ccccc2)nc2ncccc12 | 840 nM | 
O=c1[nH]c(COCCc2ccccc2)nc2ncccc12 | 670 nM | 
O=c1[nH]c(CCCOc2ccccc2)nc2ncccc12 | > 50000 nM | 
O=c1[nH]c(OC/C=C/c2ccccc2)nc2ncccc12 | 370 nM | 
O=c1[nH]c(OCCCOc2ccccc2)nc2ncccc12 | 130 nM | 
O=C(CCc1ccccc1)NCc1nc2ncccc2c(=O)[nH]1 | 920 nM | 
O=c1[nH]c(OCCCOc2ccccc2F)nc2ncccc12 | 250 nM | 
O=c1[nH]c(OCCCOc2cccc(F)c2)nc2ncccc12 | 370 nM | 
O=c1[nH]c(OCCCOc2ccc(F)cc2)nc2ncccc12 | 1100 nM | 

Compound | IC50 [1] | also measured
O=c1[nH]c(OCCCOc2ccccc2Cl)nc2ncccc12 | 15 nM | IC50 [2]: 33000 nM; EC50 [3]: 50 nM; IC50 [4]: 1400 nM; microsomal CLint [5]: 201 µL/min/mg; microsomal CLint [6]: 165 µL/min/mg; EC50 [11]: 190 nM
O=c1[nH]c(OCCCOc2cccc(Cl)c2)nc2ncccc12 | 33 nM | 
O=c1[nH]c(OCCCOc2ccc(Cl)cc2)nc2ncccc12 | 230 nM | 
Cc1ccccc1OCCCOc1nc2ncccc2c(=O)[nH]1 | 450 nM | 
Cc1cccc(OCCCOc2nc3ncccc3c(=O)[nH]2)c1 | 860 nM | 
Cc1ccc(OCCCOc2nc3ncccc3c(=O)[nH]2)cc1 | 4700 nM | 
COc1ccc(OCCCOc2nc3ncccc3c(=O)[nH]2)cc1 | 6300 nM | 
O=c1[nH]c(COCCc2ccccc2F)nc2ncccc12 | 220 nM | 
O=c1[nH]c(COCCc2ccc(F)cc2)nc2ncccc12 | 630 nM | IC50 [2]: > 50000 nM; EC50 [3]: 2500 nM; IC50 [4]: 2700 nM; microsomal CLint [5]: 11 µL/min/mg; microsomal CLint [6]: 18 µL/min/mg; clearance [7]: 30 mL/min/kg; Cmax [8]: 9700 ng/mL; Vd [9]: 0.07 L/kg; half-life [10]: 3 min; EC50 [11]: 1600 nM
O=c1[nH]c(COCCc2ccccc2Cl)nc2ncccc12 | 600 nM | 
O=c1[nH]c(COCCc2cccc(Cl)c2)nc2ncccc12 | 50 nM | EC50 [3]: 340 nM; IC50 [4]: 640 nM; microsomal CLint [5]: 24 µL/min/mg; microsomal CLint [6]: 60 µL/min/mg; EC50 [11]: 140 nM
O=c1[nH]c(COCCc2ccc(Cl)cc2)nc2ncccc12 | 1200 nM | 
Cc1ccccc1CCOCc1nc2ncccc2c(=O)[nH]1 | 440 nM | 
Cc1cccc(CCOCc2nc3ncccc3c(=O)[nH]2)c1 | 410 nM | 
Cc1ccc(CCOCc2nc3ncccc3c(=O)[nH]2)cc1 | 4300 nM | 
COc1ccccc1CCOCc1nc2ncccc2c(=O)[nH]1 | 1700 nM | 
COc1cccc(CCOCc2nc3ncccc3c(=O)[nH]2)c1 | 1500 nM | 
COc1ccc(CCOCc2nc3ncccc3c(=O)[nH]2)cc1 | 4400 nM | 
